Reference: ChEMBL document CHEMBL1142153, “Pharmacokinetics and disposition of CS-023 (RO4908463), a novel parenteral carbapenem, in animals” (Antimicrob Agents Chemother, 2007)

Assays:
[1] = tested on: Rattus norvegicus; assay: Urinary excretion in rat assessed as radioactivity at 10 mg/kg, iv after 24 h; type: ADME, organism-based, Urine; design: dose 10 mg/kg, route intravenous; conditions: in vivo
Procedure, shortened: (§1)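 Rats were dosed i.v. via the tail vein with [14C]CS-023 at 10 mg/kg (4.58 MBq/kg) in saline, then kept in individual metabolic cages for separate urine and feces collection over 7 days. Samples up to 24 h were collected at around 4°C into 0.5 M MOPS pH 6.0, and feces were homogenized. Radioactivity was measured by liquid scintillation counting. Parent drug and metabolite were apportioned by silica TLC (3% NaCl:acetonitrile 2:1) with imaging-plate analysis. n=4.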

[2] = tested on: Rattus norvegicus; assay: Fecal excretion in rat assessed as radioactivity at 10 mg/kg, iv after 24 h; type: ADME, organism-based; design: dose 10 mg/kg, route intravenous; conditions: in vivo; procedure, shortened: as §1

Structure (SMILES): C[C@@H]1[C@H]([C@H](C(=O)O)[C@@H](C)O)N=C(C(=O)O)[C@H]1S[C@H]1C[C@@H](C(=O)N2CC[C@H](NC(=O)CNC(=N)N)C2)N(C)C1
- Activity [1]: 31.4%
- Activity [2]: 1.3%
